Source: ChEMBL document CHEMBL4130614, “Synthesis and Bioactivity of Reduced Chalcones Containing Sulfonamide Side Chains” (J Nat Prod, 2018)

Columns and labels:
[1] = tested on: Mycobacterium tuberculosis; assay: Antibacterial activity against Mycobacterium tuberculosis H37Rv ATCC 25618 measured at 24 hrs interval by BACTEC radiometric method; assay type: functional
Outline: (§1)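 H37Rv grown in 7H9 with ADC to about 0.16 A600 (one McFarland), inoculated into BACTEC vials and incubated at 37 °C to GI 500 (±50). This primary culture was then dosed with filter-sterilised compound at 10 μM in DMSO (final DMSO 2.5%) and held at 37 °C. Growth was read every 24 h as radiometric CO₂ growth index against controls.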

[2] = tested on: Mycobacterium tuberculosis; assay: Antibacterial activity against Mycobacterium tuberculosis H37Rv ATCC 25618 assessed as growth inhibition at 10 uM measured at 24 hrs interval by BACTEC radiometric method relative to control; assay type: functional; settings: for inhibition of growth at 10 µM: Mycobacterium tuberculosis, H37Rv ATCC 25618, 24 h, read-out: GI; outline: as §1
[3] = tested on: Plasmodium falciparum; assay: Antiplasmodial activity against chloroquine-sensitive Plasmodium falciparum NF54 by lactate dehydrogenase assay; assay type: functional, organism-based
Outline: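 Asexual erythrocyte-stage P. falciparum kept in continuous in vitro culture (modified Trager–Jensen). Activity quantified by parasite lactate dehydrogenase assay (modified Makler method). Triplicate wells, on one or two separate occasions. IC50 from full dose–response curves by nonlinear curve fitting. Chloroquine run as internal standard to monitor conditions.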

[4] = Mycobacterium tuberculosis, H37Rv ATCC 25618, 24 h, read-out: MIC99

| SMILES | MIC99 [1, 4] | inhibition of growth at 10 µM [2] | IC50 [3] | also measured |
| --- | --- | --- | --- | --- |
| Nc1ccc(S(N)(=O)=O)cc1 [SULFANILAMIDE] | > 10 µM | 0% | Not Active | – |
| Cc1cc(NS(=O)(=O)c2ccc(N)cc2)no1 [SULFAMETHOXAZOLE] | – | – | Not Active | – |
| Oc1cccc(CCCc2ccccc2)c1 | > 10 µM | 94% | Not Active | – |
| COc1ncnc(NS(=O)(=O)c2ccc(N)cc2)c1OC [SULFADOXINE] | – | – | Not Active | – |
| CN(C)Cc1ccc(CCCc2ccccc2)cc1O.Cl | – | – | – | MIC99 [1]: >10 µM; growth inhibition (GI) [2]: 36% |
| C[C@H]1[C@H](OC(=O)CCC(=O)O)O[C@@H]2O[C@@]3(C)CC[C@H]4[C@H](C)CC[C@@H]1[C@@]24OO3 [ARTESUNATE] | – | – | – | IC50 ([3]; Plasmodium falciparum, NF54, read-out: IC50): < 5.2 µM |
| NS(=O)(=O)c1ccc(NCc2ccc(CCCc3ccccc3)cc2O)cc1 | > 10 µM | 14% | Not Active | – |
| NS(=O)(=O)c1ccc(NCc2cc(CCCc3ccccc3)cc(CNc3ccc(S(N)(=O)=O)cc3)c2O)cc1 | > 10 µM | 0% | – | – |
| CN(C)Cc1cc(CCCc2ccccc2)cc(CN(C)C)c1O.Cl.Cl | – | – | – | MIC99 [1]: >10 µM; growth inhibition (GI) [2]: 33% |
| Oc1ccc(CCCc2ccccc2)cc1 | > 10 µM | 96% | – | – |
| CN(C)Cc1cc(CCCc2ccccc2)cc(CN(C)C)c1O | > 10 µM | 42% | – | – |
| CN(C)Cc1ccc(CCCc2ccccc2)cc1O | > 10 µM | – | – | growth inhibition (GI) [2]: 74% |
